# Measured values collected from several papers.
# Target: Homeodomain-interacting protein kinase 4 (HIPK4, Homo sapiens, UniProt Q8NE63)
# Sequence (Q8NE63 1-616, as in one of the studies): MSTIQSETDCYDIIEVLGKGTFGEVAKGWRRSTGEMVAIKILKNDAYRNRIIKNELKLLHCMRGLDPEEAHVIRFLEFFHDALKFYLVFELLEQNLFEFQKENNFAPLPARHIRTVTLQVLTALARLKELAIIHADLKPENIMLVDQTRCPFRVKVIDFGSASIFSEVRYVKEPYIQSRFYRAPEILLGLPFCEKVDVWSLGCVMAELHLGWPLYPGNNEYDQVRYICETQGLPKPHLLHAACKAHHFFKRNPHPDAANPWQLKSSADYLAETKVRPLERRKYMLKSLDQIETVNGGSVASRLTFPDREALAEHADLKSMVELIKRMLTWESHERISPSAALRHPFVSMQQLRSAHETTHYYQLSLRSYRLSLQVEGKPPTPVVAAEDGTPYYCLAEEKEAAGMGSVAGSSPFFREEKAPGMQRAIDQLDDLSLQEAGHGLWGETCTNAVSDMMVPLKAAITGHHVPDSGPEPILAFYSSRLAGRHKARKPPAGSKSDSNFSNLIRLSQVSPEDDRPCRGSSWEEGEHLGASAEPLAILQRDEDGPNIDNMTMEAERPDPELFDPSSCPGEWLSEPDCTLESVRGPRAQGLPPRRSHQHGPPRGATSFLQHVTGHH
Structure (SMILES),effect on,technique,tested at,remaining binding [%]
C[C@@H]1CN(c2cc(-c3n[nH]c4ccc(OC5(C)CC5)cc34)ncn2)C[C@H](C)O1,cell-free assay,competition with immobilised ligand,0.1 µM,97
C[C@@H](c1ccc(-n2cnc3c(N)ncnc32)cc1)N1CCc2nn(C)c(Cc3ccccc3)c2C1=O,binding,competition with immobilised ligand,0.1 µM,100
COc1ncc2cc3ccccc3nc2c1C#N,cell-free assay,competition with immobilised ligand,5 µM,100
COc1ccc2c(c1)O[C@@H](c1ccc(OC)c(OC)c1)C[C@H]2NC(=O)C1(c2ccc3c(c2)OC(F)(F)O3)CC1,cell-free assay,competition with immobilised ligand,1 µM,51
Cc1cnn2ncc(-c3ccnc(N(C)C)n3)c2c1,binding,,1 µM,77
O=C(c1ccc(Nc2ncc(Cl)c(-c3cc4ccccc4s3)n2)cc1)N1CCC(N2CCCC2)CC1,binding,competition with immobilised ligand,1 µM,2.5
COc1ccnn2ncc(-c3ccnc(N(C)C)n3)c12,binding,,1 µM,100
O=C(NCCCN1CCOCC1)c1ccc(Nc2ncc(Cl)c(-c3ccc(Cl)s3)n2)cc1,binding,competition with immobilised ligand,1 µM,14
C[C@H](c1ccnc(Nc2nc3ccc(-c4cc(N(C)C)ncn4)cc3[nH]2)c1)N1CCN(C(=O)CC(F)(F)F)CC1,cell-free assay,competition with immobilised ligand,0.1 µM,100
COc1cnc(Nc2cccc(S(N)(=O)=O)c2)nc1N1CCN(c2ccccc2)CC1,binding,competition with immobilised ligand,1 µM,99
N[C@@H]1CCN(c2nccc(-c3cnn4ncccc34)n2)C1,binding,,1 µM,98
CN(c1ccnc(CNc2nc(Nc3ccc4c(c3)CC(=O)N4)ncc2C(F)(F)F)n1)S(C)(=O)=O,cell-free assay,competition with immobilised ligand,1 µM,35
C=CC(=O)N1CCC(C(=O)NCC(=O)N2CCN(c3nc(-c4cnc(N)nc4C(F)F)nc(N4CCOCC4)n3)CC2)CC1,binding,competition with immobilised ligand,1 µM,100
O=C(c1ccc(Nc2ncc(Cl)c(-c3ccc(Cl)s3)n2)cc1)N1CCC(N2CCCC2)CC1,binding,competition with immobilised ligand,1 µM,3.6
CN(C)C(=O)Cn1cc(-c2nc([C@@](C)(c3ccc(-c4cnc(N)nc4)cc3)C3CC3)no2)cn1,cell-free assay,competition with immobilised ligand,1 µM,70
CC1CCCN1c1nccc(-c2cnn3ncccc23)n1 (stereo not shown),binding,,1 µM,97
Nc1ncc2c(n1)-c1c([nH]c3ccc(C#CC4CC4)cc13)CCCC2,binding,competition with immobilised ligand,1 µM,95
O=C(NCC1CCOCC1)c1n[nH]cc1NC(=O)c1c(F)cccc1F,binding,competition with immobilised ligand,1 µM,78
Cn1cc(Cl)c2c(Oc3c(F)cc(Nc4cc(Cl)nc(N)n4)cc3F)ccnc21,cell-free assay,competition with immobilised ligand,0.1 µM,100
CN(C)c1ncc(F)c(-c2cnn3ncccc23)n1,binding,,1 µM,100
CN(C(=O)c1ccccc1)c1cc(N(C)c2ccc3c(c2)CCc2ccc(C(=O)NCCN4CCOCC4)cc2C3=O)ccc1F,cell-free assay,competition with immobilised ligand,1 µM,100
C[C@H]1CCN(c2nccc(-c3cnn4ncccc34)n2)C1,binding,,1 µM,80
